Data from paper PMC4869561 (Inflammatory Bowel Diseases, 2016).
≈ marks a conversion by molar mass, not a printed value. Entries after “also recorded” stand apart in the source; their conditions may differ. Like-named read-outs stand apart in the source and are kept apart here.

Tests used:
[1] = system: anti-CD3/anti-CD28-stimulated PBMCs; assay: CD3/CD28 stimulation of PBMCs, IL-2 and IFN-γ release; type: cell-based, human; conditions: for efficacy of inhibition of IFN-γ release / efficacy of inhibition of IL-2 release: anti-CD3/anti-CD28-stimulated PBMCs
LPS-stimulated PBMCs = assay: LPS stimulation of PBMCs, IL-8 release; type: cell-based, human; conditions: for inhibition: Homo sapiens, PBMC, read-out: maximum inhibition of IL-8 release
In short: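 Healthy-donor PBMCs (Lymphoprep) at 1 × 10^6 cells/mL in RPMI 1640 with 10% heat-inactivated FBS and 25 mM HEPES. Preincubated 2 h at 37°C, 5% CO2 with test compound 0.1–1000 ng/mL or DMSO 0.5% v/v. LPS 1 ng/mL then added for 24 h. Supernatant IL-8 measured by ELISA. At least 3 independent experiments.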

[2] = system: LPS-stimulated primary human macrophages; assay: LPS activation of monocyte-derived macrophages, IL-8 and TNF-α release; type: cell-based; conditions: for inhibition of IL-8 release / inhibition of TNF-α release: LPS-stimulated macrophages, up to maximum tested 250 ng/mL; for inhibition: Homo sapiens, Macrophage
In short: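 CD14+ cells taken from human PBMCs by magnetic positive selection. Differentiated 12–14 days in RPMI with 10% FBS and GM-CSF 100 ng/mL. Plated at 2 × 10^5 cells/mL and equilibrated for 2 h. Pretreated 2 h with test compound or DMSO 0.5% v/v, then stimulated with LPS 10 ng/mL for 24 h. Supernatant IL-8 and TNF-α measured by ELISA.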

[3] = system: myofibroblasts isolated from inflamed UC mucosa; assay: TNF-α-stimulated IL-6 and IL-8 release by UC myofibroblasts; type: cell-based, human; conditions: for maximum inhibition (efficacy) of IL-6 release / maximum inhibition (efficacy) of IL-8 release: UC myofibroblasts, TNF-α-stimulated, 0.01-10 μg/mL; for IC50: 24 h
In short: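 Myofibroblasts grown from explants of inflamed resected UC mucosa in DMEM with 20% FBS and antibiotics, passaged with trypsin-EDTA and used at passage ≥4. Seeded at 5 × 10^4/well and cultured overnight. Stimulated with TNF-α 20 ng/mL plus DMSO 0.5% v/v or test compound (0.000001–1 or 0.01–10 μg/mL). After 24 h, IL-6 and IL-8 measured by ELISA as percent inhibition versus TNF-α + DMSO; at least 3 independent experiments.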

HT29 cells = assay: IL-1β-stimulated IL-8 production by HT29 cells; type: cell-based, human; conditions: for maximum inhibition of IL-8 secretion, compound alone: IL-1β-stimulated HT29, 0.1-1000 ng/mL, maximum at 1000 ng/mL; for inhibitory effect on IL-8 secretion at 100 ng/mL: IL-1β-stimulated HT29, compound alone
[4] = system: inflamed colonic biopsies from patients with UC; assay: Organ culture of inflamed colonic UC biopsies, cytokine release; type: cell-based, human; conditions: 24 h; for inhibition at 1 µg/mL: Homo sapiens
In short: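 Inflamed colonic UC biopsies cultured one per well in serum-free HL-1 medium with penicillin/streptomycin at 37°C, 5% CO2. Treated with DMSO 0.5% v/v, test compounds at 1 μg/mL, the three selective inhibitors combined, or one compound at 0.001–1 μg/mL. After 24 h, supernatant IL-1β, IL-6 and IL-8 measured by ELISA. Results given as mean percent inhibition versus DMSO; at least 3 independent experiments.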

[5] = system: patients with active Crohn's disease; conditions: cited from earlier work
[6] = Propidium iodide flow cytometry cell viability assay; type: cell-based; conditions: concentrations tested in the cellular assays, data not shown
[7] = system: mouse acetic acid-induced colitis; conditions: mouse acetic acid-induced colitis model; cited from earlier work
[8] = system: rheumatoid arthritis patients; conditions: phase III trial; cited from earlier work
patients with UC = conditions: oral, clinical trial; cited from earlier work
[9] = read-out: inhibition of IL-8 release
[10] = read-out: inhibition of TNF-α release
[11] = Homo sapiens, read-out: IL-6 (IC50 Value)
[12] = Homo sapiens, read-out: IL-8 (IC50 Value)
[13] = read-out: inhibition of IL-1β release
[14] = read-out: inhibition of IL-6 release

SMILES | efficacy of inhibition of IFN-γ release [1] | efficacy of inhibition of IL-2 release [1] | inhibition of IL-8 release [2] | inhibition of TNF-α release [2] | maximum inhibition (efficacy) of IL-6 release [3] | maximum inhibition (efficacy) of IL-8 release [3] | maximum inhibition of IL-8 secretion, compound alone (HT29 cells) | inhibitory effect on IL-8 secretion at 100 ng/mL (HT29 cells) | inhibition (LPS-stimulated PBMCs) | inhibition [2, 9] | inhibition [2, 10] | IC50 [3, 11] | IC50 [3, 12] | inhibition at 1 µg/mL [4, 13] | inhibition at 1 µg/mL [4, 14] | inhibition at 1 µg/mL [4, 9] | also measured
COc1ccc(-c2cc3nccn3c(Nc3ncccc3C(N)=O)n2)cc1OC [BAY-61-3606] | maximal efficacy | weaker inhibition | less than 50% | less than 50% | over 90% | over 90% | 17% | Neither dasatinib nor BAY-61-3606 had any significant inhibitory effect |  |  |  |  |  |  |  |  | efficacy of inhibition of IFN-γ release ([1]; listed as BAY61-3606): weaker inhibition; potency weaker than TOP1210, IFN-γ release ([1]; ratio of IC50 values): 120 fold; potency weaker than TOP1210, IL-8 release (LPS-stimulated PBMCs; LPS-stimulated PBMCs, ratio of IC50 values): ~300 fold; maximum inhibition of IL-8 release (LPS-stimulated PBMCs; LPS-stimulated PBMCs, up to maximum tested 1 μg/mL): 83%
Cc1ccc(-n2nc(C(C)(C)C)cc2NC(=O)Nc2ccc(OCCN3CCOCC3)c3ccccc23)cc1 [BIRB-796] | inactive; also recorded: little-to-no effect | little-to-no effect |  |  | 70% | 70% |  |  | < 50% | < 50% | < 50% | > 1 µg/mL | > 1 µg/mL | 50 to 65% | 50 to 65% | 50 to 65% | serum C-reactive protein ([5]; after 1 week): dose-dependent decrease; clinical efficacy endpoints compared to placebo ([5]; any time point): no clinical efficacy endpoints were reached
Cc1nc(Nc2ncc(C(=O)Nc3c(C)cccc3Cl)s2)cc(N2CCN(CCO)CC2)n1 [Dasatinib] |  |  |  |  |  |  |  | Neither dasatinib nor BAY-61-3606 had any significant inhibitory effect | < 50% | < 50% | 87% | > 1 µg/mL | > 1 µg/mL |  |  |  | inhibition at 10 µg/mL ([3]; Homo sapiens, read-out: inhibition of IL-8 release): ~70%; inhibition of IL-1β release ([4]; inflamed UC biopsies, 1 μg/mL): did not have any significant effect; inhibition of IL-6 release ([4]; inflamed UC biopsies, 1 μg/mL): did not have any significant effect; inhibition of IL-8 release ([4]; inflamed UC biopsies, 1 μg/mL): did not have any significant effect
C#Cc1cc(Nc2nccc(Oc3ccc(NC(=O)Nc4cc(C(C)(C)C)nn4-c4ccc(C)cc4)c4ccccc34)n2)cc(C(=O)NCCOCCOCCOC)c1 [TOP1210, 3-((4-((4-(3-(3-(tert-butyl)-1-(p-tolyl)-1H-pyrazol-5-yl)ureido)naphthalen-1 yl)oxy)pyrimidin-2-yl)amino)-5-ethynyl-N-(2-(2-(2-methoxyethoxy)ethoxy)ethyl)benzamide] | maximal inhibition |  | maximal inhibition | maximal inhibition |  |  | maximal efficacy |  | 100% |  |  | 0.0022 µg/mL (≈ 0.00276 µM) | 0.0021 µg/mL (≈ 0.00264 µM) | 80 to 90% | 80 to 90% | 80 to 90% | potency weaker than dasatinib, IL-2 release ([1]; ratio vs dasatinib): approximately 15 fold; potency weaker as inhibitor of IL-2 release compared with IFN-γ release ([1]; same compound, IL-2 vs IFN-γ): 18 fold; cell viability (propidium iodide, flow cytometry) [6]: not to effect cell viability
COc1cc(Nc2ncc(F)c(Nc3ccc4c(n3)N(COP(=O)(O)O)C(=O)C(C)(C)O4)n2)cc(OC)c1OC [fostamatinib] |  |  |  |  |  |  |  |  |  |  |  |  |  |  |  |  | mucosal damage [7]: decrease mucosal damage; efficacy in rheumatoid arthritis [8]: limited efficacy
C[C@@H]1CCN(C(=O)CC#N)C[C@@H]1N(C)c1ncnc2[nH]ccc12 [tofacitinib] |  |  |  |  |  |  |  |  |  |  |  |  |  |  |  |  | efficacy in UC (patients with UC): effective
